Data reported in ChEMBL document CHEMBL1154352, “Toll-like receptor 7 selective synthetic oligoribonucleotide agonists: synthesis and structure-activity relationship studies” (J Med Chem, 2009).
Active and inactive are the calls of the source. The calls are words filed in the database; no cut-off is given here.

Columns and labels:
[1] = molecular target: Toll-like receptor 3 (Homo sapiens) (UniProt O15455); assay: Activation of human TLR3 expressed in HEK293 assessed as induction of NF-kappaB activity reporter gene assay; assay type: cell-based
[2] = test system: Splenocyte; assay: Immunomodulatory activity in C57BL/6 mouse splenocytes bearing TLR7 receptor assessed as IL6 release at 100 ug/ml after 24 hrs by ELISA; assay type: functional, cell-based
Method in brief: (§1)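 C57BL/6 splenocytes in RPMI 1640 with 10% FBS, penicillin/streptomycin, 2 mM L-glutamine, plated at 5 × 10^6 cells/mL; compounds in PBS added, 37 °C for 24 h. Supernatant IL-12 and IL-6 by ELISA; representative of three independent experiments.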

[3] = test system: Splenocyte; assay: Immunomodulatory activity in C57BL/6 mouse splenocytes bearing TLR7 receptor assessed as IL12 release at 100 ug/ml after 24 hrs by ELISA; assay type: functional, cell-based; method in brief: as §1
[4] = test system: PBMC; assay: Immunomodulatory activity in human PBMC assessed as induction of IFN-alpha at 100 ug/ml after 24 hrs
[5] = species on record: Homo sapiens; assay: Ratio of human TLR7 activity to human TLR8 activity
Method in brief: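 TLR7/TLR8 ratio computed from fold NF-κB (SEAP reporter) activation in HEK293 cells stably expressing human TLR7 versus TLR8, compounds at 50 μg/mL, 18 h exposure; representative of three independent experiments.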

[6] = molecular target: T1, Toll-like receptor 7 (Homo sapiens) (UniProt Q9NYK1); assay: Activation of human TLR7 expressed in HEK293XL assessed as fold induction of NF-kappaB activity at 50 ug/ml after 18 hrs by reporter gene assay relative to control
T1 sequence (whole entry): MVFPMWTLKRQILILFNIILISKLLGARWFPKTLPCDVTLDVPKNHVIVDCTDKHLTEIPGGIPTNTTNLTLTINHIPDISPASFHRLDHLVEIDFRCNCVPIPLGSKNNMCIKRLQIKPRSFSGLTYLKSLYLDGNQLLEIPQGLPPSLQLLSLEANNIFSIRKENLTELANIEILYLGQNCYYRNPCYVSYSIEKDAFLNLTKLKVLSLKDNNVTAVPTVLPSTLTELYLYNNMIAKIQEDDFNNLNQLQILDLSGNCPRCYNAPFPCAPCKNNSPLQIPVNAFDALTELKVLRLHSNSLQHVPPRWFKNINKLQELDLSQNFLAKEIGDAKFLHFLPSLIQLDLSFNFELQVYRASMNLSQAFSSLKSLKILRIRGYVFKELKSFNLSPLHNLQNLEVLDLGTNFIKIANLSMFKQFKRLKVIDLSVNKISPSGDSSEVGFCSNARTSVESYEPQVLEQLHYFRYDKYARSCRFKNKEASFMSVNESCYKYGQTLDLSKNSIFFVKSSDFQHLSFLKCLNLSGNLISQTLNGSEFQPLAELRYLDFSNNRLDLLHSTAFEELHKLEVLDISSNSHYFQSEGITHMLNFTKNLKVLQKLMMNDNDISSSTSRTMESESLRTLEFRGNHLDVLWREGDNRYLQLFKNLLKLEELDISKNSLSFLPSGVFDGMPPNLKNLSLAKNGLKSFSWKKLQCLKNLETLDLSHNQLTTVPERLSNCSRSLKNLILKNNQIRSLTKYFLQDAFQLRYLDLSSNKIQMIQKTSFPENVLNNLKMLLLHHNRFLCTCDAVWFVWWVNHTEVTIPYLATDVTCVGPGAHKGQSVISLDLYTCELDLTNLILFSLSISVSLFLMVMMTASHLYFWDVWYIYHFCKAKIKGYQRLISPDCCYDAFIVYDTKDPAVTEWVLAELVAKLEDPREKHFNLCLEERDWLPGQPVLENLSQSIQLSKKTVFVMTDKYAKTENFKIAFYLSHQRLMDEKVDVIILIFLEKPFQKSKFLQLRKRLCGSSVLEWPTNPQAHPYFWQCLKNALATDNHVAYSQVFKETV
Method in brief: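 HEK293 cells stably expressing human TLR7 or TLR8, transiently transfected with SEAP reporter plasmid; medium replaced, SIMRA compounds added, 18 h incubation. Supernatant SEAP measured by QuantiBlue; expressed as fold increase in NF-κB activity over PBS control. Tabulated data at 50 μg/mL, representative of three independent experiments.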

[7] = molecular target: T2, Toll-like receptor 9 (Mus musculus) (UniProt Q9EQU3); assay: Activation of mouse TLR9 expressed in HEK293 assessed as induction of NF-kappaB activity reporter gene assay; assay type: cell-based
T2 sequence (whole entry): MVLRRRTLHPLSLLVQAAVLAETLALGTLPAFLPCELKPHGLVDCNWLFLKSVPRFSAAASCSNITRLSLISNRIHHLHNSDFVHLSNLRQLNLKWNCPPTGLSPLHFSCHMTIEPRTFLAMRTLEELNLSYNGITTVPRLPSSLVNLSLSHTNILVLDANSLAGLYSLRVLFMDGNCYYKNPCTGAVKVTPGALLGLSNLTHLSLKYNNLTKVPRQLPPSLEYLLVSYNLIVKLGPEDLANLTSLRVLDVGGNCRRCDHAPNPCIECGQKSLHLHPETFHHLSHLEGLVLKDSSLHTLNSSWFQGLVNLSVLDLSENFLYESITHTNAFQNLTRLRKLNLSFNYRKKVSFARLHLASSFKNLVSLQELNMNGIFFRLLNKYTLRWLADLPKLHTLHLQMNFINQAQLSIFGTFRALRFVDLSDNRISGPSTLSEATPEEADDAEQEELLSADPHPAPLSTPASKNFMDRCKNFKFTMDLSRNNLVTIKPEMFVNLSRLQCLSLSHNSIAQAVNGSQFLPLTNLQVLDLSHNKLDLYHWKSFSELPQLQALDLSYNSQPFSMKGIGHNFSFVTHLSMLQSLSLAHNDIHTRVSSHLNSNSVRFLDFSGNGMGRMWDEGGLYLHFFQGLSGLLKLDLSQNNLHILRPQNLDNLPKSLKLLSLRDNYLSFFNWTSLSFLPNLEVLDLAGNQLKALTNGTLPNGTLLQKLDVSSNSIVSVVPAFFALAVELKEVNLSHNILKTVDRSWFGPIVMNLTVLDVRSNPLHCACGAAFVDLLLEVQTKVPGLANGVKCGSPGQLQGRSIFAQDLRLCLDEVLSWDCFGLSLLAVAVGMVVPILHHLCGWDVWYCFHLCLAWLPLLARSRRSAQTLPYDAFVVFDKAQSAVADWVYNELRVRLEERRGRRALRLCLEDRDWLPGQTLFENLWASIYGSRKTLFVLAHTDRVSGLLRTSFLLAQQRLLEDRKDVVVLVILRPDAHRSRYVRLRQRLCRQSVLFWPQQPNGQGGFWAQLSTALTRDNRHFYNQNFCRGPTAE

[8] = test system: PBMC; assay: Immunomodulatory activity in human PBMC assessed as induction of IL12 at 100 ug/ml after 24 hrs; assay type: functional, cell-based
Method in brief: (§2)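 Human PBMCs plated at 5 × 10^6 cells/mL; compounds dissolved in PBS added at various concentrations, 37 °C for 24 h. Supernatant cytokines/chemokines quantified with human Luminex multiplex kit.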

[9] = test system: PBMC; assay: Immunomodulatory activity in human PBMC assessed as induction of TNFalpha at 100 ug/ml after 24 hrs; assay type: functional, cell-based; method in brief: as §2

Sequence of Toll-like receptor 3 (Homo sapiens) (O15455 whole entry): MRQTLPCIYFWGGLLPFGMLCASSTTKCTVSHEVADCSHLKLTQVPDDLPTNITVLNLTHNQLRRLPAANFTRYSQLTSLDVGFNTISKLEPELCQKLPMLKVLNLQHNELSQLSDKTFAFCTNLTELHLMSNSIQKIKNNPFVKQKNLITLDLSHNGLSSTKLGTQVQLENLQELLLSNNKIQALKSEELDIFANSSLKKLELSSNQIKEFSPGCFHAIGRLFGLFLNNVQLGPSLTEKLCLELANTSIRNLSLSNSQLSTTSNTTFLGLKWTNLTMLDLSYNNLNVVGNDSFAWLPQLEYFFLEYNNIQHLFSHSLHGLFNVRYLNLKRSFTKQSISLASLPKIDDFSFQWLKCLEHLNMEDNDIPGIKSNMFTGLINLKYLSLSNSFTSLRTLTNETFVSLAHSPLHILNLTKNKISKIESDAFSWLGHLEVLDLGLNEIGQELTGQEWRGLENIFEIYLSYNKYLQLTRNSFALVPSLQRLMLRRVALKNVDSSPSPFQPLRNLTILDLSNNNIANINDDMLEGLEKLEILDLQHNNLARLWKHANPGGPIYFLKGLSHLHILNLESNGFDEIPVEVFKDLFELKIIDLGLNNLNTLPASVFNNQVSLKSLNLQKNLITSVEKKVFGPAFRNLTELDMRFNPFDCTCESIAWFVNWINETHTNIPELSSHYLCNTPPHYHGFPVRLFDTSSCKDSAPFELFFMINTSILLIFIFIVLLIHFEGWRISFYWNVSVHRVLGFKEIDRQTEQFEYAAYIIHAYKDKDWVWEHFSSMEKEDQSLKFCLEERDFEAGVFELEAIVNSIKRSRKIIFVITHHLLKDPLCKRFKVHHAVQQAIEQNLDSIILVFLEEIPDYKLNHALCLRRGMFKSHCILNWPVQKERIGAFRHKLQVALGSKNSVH

Activity [1] | Activity [2] | Activity [3] | Ratio [5] | fold change (FC) [6] | Activity [7] | Compound | IFN-alpha [4] | Activity [8] | Activity [9]
inactive | Active | Active | 29.6 | 26.6 | inactive | Nc1ccn([C@@H]2O[C@H](COP(=O)(S)O[C@H]3[C@@H](O)[C@H](n4cnc5c(N)ncnc54)O[C@@H]3CO)[C@@H](OP(=O)(S)OC[C@H]3O[C@@H](n4ccc5c(=O)[nH]c(N)nc54)[C@H](O)[C@@H]3OP(=O)(S)OC[C@H]3O[C@@H](n4ccc(N)nc4=O)[C@H](O)[C@@H]3OP(=O)(S)OC[C@H]3O[C@@H](n4ccc(=O)[nH]c4=O)[C@H](O)[C@@H]3OP(=O)(S)OC[C@H]3O[C@@H](n4ccc5c(=O)[nH]c(N)nc54)[C@H](O)[C@@H]3OP(=O)(S)OC[C@H]3O[C@@H](n4cnc5c(N)ncnc54)[C@H](O)[C@@H]3OP(=O)(S)OC[C@H]3O[C@@H](n4ccc5c(=O)[nH]c(N)nc54)[C@H](O)[C@@H]3OP(=O)(S)OC[C@H]3O[C@@H](n4ccc(N)nc4=O)[C@H](O)[C@@H]3OP(=O)(S)OC[C@H]3O[C@@H](n4ccc(=O)[nH]c4=O)[C@H](O)[C@@H]3OP(=O)(S)OC[C@H]3O[C@@H](n4ccc(=O)[nH]c4=O)[C@H](O)[C@@H]3OP(=O)(S)OCC(O)COP(=O)(S)O[C@H]3[C@@H](O)[C@H](n4ccc(=O)[nH]c4=O)O[C@@H]3COP(=O)(S)O[C@H]3[C@@H](O)[C@H](n4ccc(=O)[nH]c4=O)O[C@@H]3COP(=O)(S)O[C@H]3[C@@H](O)[C@H](n4ccc(N)nc4=O)O[C@@H]3COP(=O)(S)O[C@H]3[C@@H](O)[C@H](n4ccc5c(=O)[nH]c(N)nc54)O[C@@H]3COP(=O)(S)O[C@H]3[C@@H](O)[C@H](n4cnc5c(N)nc(N)nc54)O[C@@H]3COP(=O)(S)O[C@H]3[C@@H](O)[C@H](n4ccc5c(=O)[nH]c(N)nc54)O[C@@H]3COP(=O)(S)O[C@H]3[C@@H](O)[C@H](n4ccc(=O)[nH]c4=O)O[C@@H]3COP(=O)(S)O[C@H]3[C@@H](O)[C@H](n4ccc(N)nc4=O)O[C@@H]3COP(=O)(S)O[C@H]3[C@@H](O)[C@H](n4ccc5c(=O)[nH]c(N)nc54)O[C@@H]3COP(=O)(S)O[C@H]3[C@@H](O)[C@H](n4ccc(N)nc4=O)O[C@@H]3COP(=O)(S)O[C@H]3[C@@H](O)[C@H](n4cnc5c(N)ncnc54)O[C@@H]3CO)[C@H]2O)c(=O)n1 (stereo partly drawn) | 188 pg/mL | 2240 pg/mL | 1410 pg/mL
inactive | Active | Active | 32.3 | 22.6 | inactive | Nc1ccn([C@@H]2O[C@H](COP(=O)(S)O[C@H]3[C@@H](O)[C@H](n4cnc5c(N)ncnc54)O[C@@H]3COP(=O)(S)O[C@H]3[C@@H](O)[C@H](n4ccc5c(=O)[nH]c(N)nc54)O[C@@H]3COP(=O)(S)O[C@H]3[C@@H](O)[C@H](n4ccc(=O)[nH]c4=O)O[C@@H]3COP(=O)(S)O[C@H]3[C@@H](O)[C@H](n4ccc5c(=O)[nH]c(N)nc54)O[C@@H]3COP(=O)(S)O[C@H]3[C@@H](O)[C@H](n4cnc5c(N)ncnc54)O[C@@H]3COP(=O)(S)O[C@H]3[C@@H](O)[C@H](n4cnc5c(N)ncnc54)O[C@@H]3CO)[C@@H](OP(=O)(S)OC[C@H]3O[C@@H](n4ccc5c(=O)[nH]c(N)nc54)[C@H](O)[C@@H]3OP(=O)(S)OC[C@H]3O[C@@H](n4ccc(N)nc4=O)[C@H](O)[C@@H]3OP(=O)(S)OC[C@H]3O[C@@H](n4ccc(=O)[nH]c4=O)[C@H](O)[C@@H]3OP(=O)(S)OC[C@H]3O[C@@H](n4ccc(=O)[nH]c4=O)[C@H](O)[C@@H]3OP(=O)(S)OCC(O)COP(=O)(S)O[C@H]3[C@@H](O)[C@H](n4ccc(=O)[nH]c4=O)O[C@@H]3COP(=O)(S)O[C@H]3[C@@H](O)[C@H](n4ccc(=O)[nH]c4=O)O[C@@H]3COP(=O)(S)O[C@H]3[C@@H](O)[C@H](n4ccc(N)nc4=O)O[C@@H]3COP(=O)(S)O[C@H]3[C@@H](O)[C@H](n4ccc5c(=O)[nH]c(N)nc54)O[C@@H]3COP(=O)(S)O[C@H]3[C@@H](O)[C@H](n4ccc(N)nc4=O)O[C@@H]3COP(=O)(S)O[C@H]3[C@@H](O)[C@H](n4cnc5c(N)ncnc54)O[C@@H]3COP(=O)(S)O[C@H]3[C@@H](O)[C@H](n4ccc5c(=O)[nH]c(N)nc54)O[C@@H]3COP(=O)(S)O[C@H]3[C@@H](O)[C@H](n4ccc(=O)[nH]c4=O)O[C@@H]3COP(=O)(S)O[C@H]3[C@@H](O)[C@H](n4ccc5c(=O)[nH]c(N)nc54)O[C@@H]3COP(=O)(S)O[C@H]3[C@@H](O)[C@H](n4cnc5c(N)ncnc54)O[C@@H]3COP(=O)(S)O[C@H]3[C@@H](O)[C@H](n4cnc5c(N)ncnc54)O[C@@H]3CO)[C@H]2O)c(=O)n1 (stereo partly drawn) | 204 pg/mL | 352 pg/mL | 26.2 pg/mL
